Measurements taken from paper PMC4206749 (Toxicological Research, 2014).

Tests used:
[1] = system: Salmonella typhimurium strain TA100; assay: Bacterial reverse mutation assay; format: cell-based
[2] = system: Salmonella typhimurium strain TA1535; assay: Bacterial reverse mutation assay; format: cell-based
[3] = system: Escherichia coli strain (WP2 uvrA); assay: Bacterial reverse mutation assay; format: cell-based; settings: E. coli
[4] = system: L5178Y Tk^+/− mouse lymphoma cells; assay: In vitro comet assay; format: cell-based; settings: 4 hr
[5] = system: S. typhimurium strains (TA98, TA100, TA1535, and TA1537) or E. coli strain (WP2 uvrA); assay: Bacterial reverse mutation assay, all five tester strains; format: cell-based, Salmonella typhimurium, Escherichia coli
Summary of the method: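 Pre-incubation Ames test per OECD 471 with S. typhimurium TA98, TA100, TA1535, TA1537 and E. coli WP2 uvrA. Bacteria plus test compound in DMSO (DMSO as negative control), with S9 mix (10% S9 plus cofactors) or 0.1 M phosphate buffer pH 7.4, were incubated 20 min at 37℃ shaking. Plated in histidine/biotin or tryptophan top agar, incubated 48 hr at 37℃, revertants counted. Triplicate plates; dose ratio about 2.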

[6] = system: 2 Gy irradiated Chinese hamster ovary (CHO)-K1 cells; settings: 2 Gy irradiated CHO-K1 cells; cited from earlier work

Oc1ccc(-c2ccc3cc(O)ccc3c2)c(O)c1 [HS-1793, 4-(6-hydroxy-2-naphthyl)-1,3-benzenediol]
Number of reverse mutants/plate (Mean ± SD) ([1]; TA100, with S9 activation, 78.1 μg/plate): 116 ± 13 reverse mutants/plate
Number of reverse mutants/plate (Mean ± SD) ([1]; TA100, with S9 activation, 156.3 μg/plate): 109 ± 8 reverse mutants/plate
Number of reverse mutants/plate (Mean ± SD) ([1]; TA100, with S9 activation, 312.5 μg/plate): 114 ± 4 reverse mutants/plate
Number of reverse mutants/plate (Mean ± SD) ([1]; TA100, with S9 activation, 625 μg/plate): 106 ± 19 reverse mutants/plate
Number of reverse mutants/plate (Mean ± SD) ([1]; TA100, with S9 activation, 1,250 μg/plate): 108 ± 14 reverse mutants/plate
Number of reverse mutants/plate (Mean ± SD) ([1]; TA100, with S9 activation, 2,500 μg/plate): 118 ± 11 reverse mutants/plate
Number of reverse mutants/plate (Mean ± SD) ([1]; TA100, with S9 activation, 5,000 μg/plate): 106 ± 9 reverse mutants/plate
Number of reverse mutants/plate (Mean ± SD) ([1]; TA100, without S9 activation, 78.1 μg/plate): 121 ± 8 reverse mutants/plate
Number of reverse mutants/plate (Mean ± SD) ([1]; TA100, without S9 activation, 156.3 μg/plate): 117 ± 11 reverse mutants/plate
Number of reverse mutants/plate (Mean ± SD) ([1]; TA100, without S9 activation, 312.5 μg/plate): 116 ± 9 reverse mutants/plate
Number of reverse mutants/plate (Mean ± SD) ([1]; TA100, without S9 activation, 625 μg/plate): 124 ± 6 reverse mutants/plate
Number of reverse mutants/plate (Mean ± SD) ([1]; TA100, without S9 activation, 1,250 μg/plate): 107 ± 12 reverse mutants/plate
Number of reverse mutants/plate (Mean ± SD) ([1]; TA100, without S9 activation, 2,500 μg/plate): 108 ± 6 reverse mutants/plate
Number of reverse mutants/plate (Mean ± SD) ([1]; TA100, without S9 activation, 5,000 μg/plate): 119 ± 12 reverse mutants/plate
Number of reverse mutants/plate (Mean ± SD) ([2]; TA1535, with S9 activation, 78.1 μg/plate): 24 ± 3 reverse mutants/plate
Number of reverse mutants/plate (Mean ± SD) ([2]; TA1535, with S9 activation, 156.3 μg/plate): 22 ± 3 reverse mutants/plate
Number of reverse mutants/plate (Mean ± SD) ([2]; TA1535, with S9 activation, 312.5 μg/plate): 23 ± 4 reverse mutants/plate
Number of reverse mutants/plate (Mean ± SD) ([2]; TA1535, with S9 activation, 625 μg/plate): 21 ± 4 reverse mutants/plate
Number of reverse mutants/plate (Mean ± SD) ([2]; TA1535, with S9 activation, 1,250 μg/plate): 21 ± 3 reverse mutants/plate
Number of reverse mutants/plate (Mean ± SD) ([2]; TA1535, with S9 activation, 2,500 μg/plate): 20 ± 2 reverse mutants/plate
Number of reverse mutants/plate (Mean ± SD) ([2]; TA1535, with S9 activation, 5,000 μg/plate): 21 ± 6 reverse mutants/plate
Number of reverse mutants/plate (Mean ± SD) ([2]; TA1535, without S9 activation, 78.1 μg/plate): 15 ± 2 reverse mutants/plate
Number of reverse mutants/plate (Mean ± SD) ([2]; TA1535, without S9 activation, 156.3 μg/plate): 17 ± 2 reverse mutants/plate
Number of reverse mutants/plate (Mean ± SD) ([2]; TA1535, without S9 activation, 312.5 μg/plate): 18 ± 2 reverse mutants/plate
Number of reverse mutants/plate (Mean ± SD) ([2]; TA1535, without S9 activation, 625 μg/plate): 17 ± 5 reverse mutants/plate
Number of reverse mutants/plate (Mean ± SD) ([2]; TA1535, without S9 activation, 1,250 μg/plate): 17 ± 2 reverse mutants/plate
Number of reverse mutants/plate (Mean ± SD) ([2]; TA1535, without S9 activation, 2,500 μg/plate): 18 ± 4 reverse mutants/plate
Number of reverse mutants/plate (Mean ± SD) ([2]; TA1535, without S9 activation, 5,000 μg/plate): 17 ± 3 reverse mutants/plate
Number of reverse mutants/plate (Mean ± SD) ([3]; with S9 activation, 78.1 μg/plate): 39 ± 3 reverse mutants/plate
Number of reverse mutants/plate (Mean ± SD) ([3]; with S9 activation, 156.3 μg/plate): 40 ± 2 reverse mutants/plate
Number of reverse mutants/plate (Mean ± SD) ([3]; with S9 activation, 312.5 μg/plate): 42 ± 3 reverse mutants/plate
Number of reverse mutants/plate (Mean ± SD) ([3]; with S9 activation, 625 μg/plate): 38 ± 3 reverse mutants/plate
Number of reverse mutants/plate (Mean ± SD) ([3]; with S9 activation, 1,250 μg/plate): 37 ± 2 reverse mutants/plate
Number of reverse mutants/plate (Mean ± SD) ([3]; with S9 activation, 2,500 μg/plate): 43 ± 3 reverse mutants/plate
Number of reverse mutants/plate (Mean ± SD) ([3]; with S9 activation, 5,000 μg/plate): 40 ± 2 reverse mutants/plate
Number of reverse mutants/plate (Mean ± SD) ([3]; without S9 activation, 78.1 μg/plate): 39 ± 3 reverse mutants/plate
Number of reverse mutants/plate (Mean ± SD) ([3]; without S9 activation, 156.3 μg/plate): 33 ± 3 reverse mutants/plate
Number of reverse mutants/plate (Mean ± SD) ([3]; without S9 activation, 312.5 μg/plate): 37 ± 2 reverse mutants/plate
Number of reverse mutants/plate (Mean ± SD) ([3]; without S9 activation, 625 μg/plate): 36 ± 2 reverse mutants/plate
Number of reverse mutants/plate (Mean ± SD) ([3]; without S9 activation, 1,250 μg/plate): 36 ± 3 reverse mutants/plate
Number of reverse mutants/plate (Mean ± SD) ([3]; without S9 activation, 2,500 μg/plate): 32 ± 1 reverse mutants/plate
Number of reverse mutants/plate (Mean ± SD) ([3]; without S9 activation, 5,000 μg/plate): 36 ± 2 reverse mutants/plate
% DNA in tail ([4]; S9 Mix (+), 3.9 μg/ml): 0.98 ± 0.13%
Olive moment ([4]; S9 Mix (+), 3.9 μg/ml): 0.41 ± 0.04 μm
Tail length ([4]; S9 Mix (+), 3.9 μg/ml): 0.86 ± 0.04 μm
Tail moment ([4]; S9 Mix (+), 3.9 μg/ml): 0.04 ± 0.01 μm
% DNA in tail ([4]; S9 Mix (+), 7.8 μg/ml): 1.16 ± 0.08%
Olive moment ([4]; S9 Mix (+), 7.8 μg/ml): 0.56 ± 0.06 μm
Tail length ([4]; S9 Mix (+), 7.8 μg/ml): 0.95 ± 0.13 μm
Tail moment ([4]; S9 Mix (+), 7.8 μg/ml): 0.06 ± 0.01 μm
% DNA in tail ([4]; S9 Mix (+), 15.5 μg/ml): 1.42 ± 0.16%
Olive moment ([4]; S9 Mix (+), 15.5 μg/ml): 0.78 ± 0.12 μm
Tail length ([4]; S9 Mix (+), 15.5 μg/ml): 1.04 ± 0.06 μm
Tail moment ([4]; S9 Mix (+), 15.5 μg/ml): 0.13 ± 0.02 μm
% DNA in tail ([4]; S9 Mix (+), 31 μg/ml): 1.58 ± 0.11%
Olive moment ([4]; S9 Mix (+), 31 μg/ml): 0.80 ± 0.17 μm
Tail length ([4]; S9 Mix (+), 31 μg/ml): 1.17 ± 0.07 μm
Tail moment ([4]; S9 Mix (+), 31 μg/ml): 0.09 ± 0.02 μm
% DNA in tail ([4]; S9 Mix (+), 62 μg/ml): 1.65 ± 0.09%
Olive moment ([4]; S9 Mix (+), 62 μg/ml): 0.85 ± 0.15 μm
Tail length ([4]; S9 Mix (+), 62 μg/ml): 1.20 ± 0.03 μm
Tail moment ([4]; S9 Mix (+), 62 μg/ml): 0.15 ± 0.01 μm
% DNA in tail ([4]; S9 Mix (−), 3.9 μg/ml): 0.93 ± 0.21%
Olive moment ([4]; S9 Mix (−), 3.9 μg/ml): 0.42 ± 0.03 μm
Tail length ([4]; S9 Mix (−), 3.9 μg/ml): 1.49 ± 0.36 μm
Tail moment ([4]; S9 Mix (−), 3.9 μg/ml): 0.03 ± 0.01 μm
% DNA in tail ([4]; S9 Mix (−), 7.8 μg/ml): 1.09 ± 0.37%
Olive moment ([4]; S9 Mix (−), 7.8 μg/ml): 0.62 ± 0.05 μm
Tail length ([4]; S9 Mix (−), 7.8 μg/ml): 1.98 ± 0.27 μm
Tail moment ([4]; S9 Mix (−), 7.8 μg/ml): 0.07 ± 0.02 μm
% DNA in tail ([4]; S9 Mix (−), 15.5 μg/ml): 1.61 ± 0.49%
Olive moment ([4]; S9 Mix (−), 15.5 μg/ml): 0.75 ± 0.07 μm
Tail length ([4]; S9 Mix (−), 15.5 μg/ml): 2.11 ± 0.41 μm
Tail moment ([4]; S9 Mix (−), 15.5 μg/ml): 0.13 ± 0.03 μm
% DNA in tail ([4]; S9 Mix (−), 31 μg/ml): 2.13 ± 0.36%
Olive moment ([4]; S9 Mix (−), 31 μg/ml): 0.98 ± 0.09 μm
Tail length ([4]; S9 Mix (−), 31 μg/ml): 2.75 ± 0.37 μm
Tail moment ([4]; S9 Mix (−), 31 μg/ml): 0.16 ± 0.03 μm
% DNA in tail ([4]; S9 Mix (−), 62 μg/ml): 2.52 ± 0.34%
Olive moment ([4]; S9 Mix (−), 62 μg/ml): 1.01 ± 0.07 μm
Tail length ([4]; S9 Mix (−), 62 μg/ml): 2.82 ± 0.46 μm
Tail moment ([4]; S9 Mix (−), 62 μg/ml): 0.21 ± 0.05 μm
% DNA in the tail, tail length, TM, or OM versus vehicle ([4]; presence or absence of metabolic activation): No significant differences
HS-1793 related toxicity (reduced revertant numbers and/or thinning of the background lawn) ([5]; 5,000 μg/plate, absence or presence of S9 metabolic activation): not observed
Revertant frequencies compared to concurrent vehicle control ([5]; any dose (78.1~5,000 μg/plate), any tester strain, with or without the S9 mix): No increases in revertant frequencies
ROS and cellular DNA damage [6]: significantly decreased
